Reference: ChEMBL document CHEMBL4706590, “Design and characterization of cereblon-mediated androgen receptor proteolysis-targeting chimeras” (Eur J Med Chem, 2020)
Calls of active or inactive are those of the source. The rule behind the calls is not given here.

Tests used:
[1] = target: T1, Protein cereblon/Androgen receptor (Homo sapiens, UniProt P10275+Q96SW2); assay: Protac activity at CRBN/AR in human LNCaP cells assessed as AR degradation at 0.1 to 10 uM Western blotting analysis relative to control; assay type: cell-based; details: dose 0.1-10 µM
Outline: (§1)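 LNCaP (IMDM) or 22RV1 (RPMI 1640) cells with 10% FBS at 37 °C, 5% CO2, treated with DMSO vehicle as control. Cells lysed in RIPA buffer (50 mM Tris-HCl pH 7.5, 150 mM NaCl, 1% Triton X-100, 0.1% SDS, 0.5% deoxycholate, protease inhibitors). Protein quantified by Bradford assay. Immunoblotted for AR with tubulin as loading control, HRP chemiluminescence detection.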
Target sequence in this assay (P10275 whole entry, looked up): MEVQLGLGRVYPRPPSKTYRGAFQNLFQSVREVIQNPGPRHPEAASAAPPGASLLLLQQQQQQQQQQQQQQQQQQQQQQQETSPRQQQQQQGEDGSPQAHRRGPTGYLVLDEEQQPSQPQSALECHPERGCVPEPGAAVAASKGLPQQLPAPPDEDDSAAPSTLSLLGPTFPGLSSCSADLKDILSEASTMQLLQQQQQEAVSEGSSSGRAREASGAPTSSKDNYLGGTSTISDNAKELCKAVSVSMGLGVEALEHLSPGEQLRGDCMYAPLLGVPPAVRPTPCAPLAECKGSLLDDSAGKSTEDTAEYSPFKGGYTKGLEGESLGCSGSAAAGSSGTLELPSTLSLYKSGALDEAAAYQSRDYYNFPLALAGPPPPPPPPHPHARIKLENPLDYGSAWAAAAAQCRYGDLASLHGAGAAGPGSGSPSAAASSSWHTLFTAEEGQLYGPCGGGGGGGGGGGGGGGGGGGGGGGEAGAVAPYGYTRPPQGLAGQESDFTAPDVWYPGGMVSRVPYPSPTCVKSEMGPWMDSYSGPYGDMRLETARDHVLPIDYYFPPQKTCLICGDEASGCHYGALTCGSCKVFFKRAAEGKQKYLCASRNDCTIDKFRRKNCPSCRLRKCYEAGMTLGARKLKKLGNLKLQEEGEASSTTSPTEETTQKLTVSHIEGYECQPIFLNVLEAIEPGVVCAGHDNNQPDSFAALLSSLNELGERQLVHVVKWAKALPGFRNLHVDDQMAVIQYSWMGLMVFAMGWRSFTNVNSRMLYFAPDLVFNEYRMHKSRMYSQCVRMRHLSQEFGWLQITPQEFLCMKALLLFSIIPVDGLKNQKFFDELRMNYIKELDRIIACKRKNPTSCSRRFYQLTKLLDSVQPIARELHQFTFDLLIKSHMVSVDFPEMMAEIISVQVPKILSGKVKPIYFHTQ
Target sequence in this assay (Q96SW2 whole entry, looked up): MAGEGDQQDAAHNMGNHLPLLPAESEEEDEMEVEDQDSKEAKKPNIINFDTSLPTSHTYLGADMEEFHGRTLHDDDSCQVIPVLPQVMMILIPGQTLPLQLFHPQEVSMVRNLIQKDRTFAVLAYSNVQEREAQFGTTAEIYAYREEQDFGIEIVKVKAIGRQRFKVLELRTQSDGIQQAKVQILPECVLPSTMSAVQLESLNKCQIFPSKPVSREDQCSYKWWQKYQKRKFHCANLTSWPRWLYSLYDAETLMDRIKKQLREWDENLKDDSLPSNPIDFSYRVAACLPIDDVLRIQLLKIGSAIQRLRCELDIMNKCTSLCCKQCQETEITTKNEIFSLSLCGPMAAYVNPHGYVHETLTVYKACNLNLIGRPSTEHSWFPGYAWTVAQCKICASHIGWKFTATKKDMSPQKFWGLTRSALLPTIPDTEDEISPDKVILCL

[2] = Tmax in ICR mouse at 30 mg/kg, po by LC-MS/MS analysis; assay type: ADME, organism-based; details: in vivo
Outline: (§2)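 Male ICR mice, 7 weeks old. Single dose of 5 mg/kg IV or IP in 5% DMSO, 52% PEG400, 3% Tween 80 in water, or 30 mg/kg PO in 20% PEG400 and 3% Tween 80 in water. Retro-orbital blood sampled over time. Plasma protein-precipitated with acetonitrile (1:10) and analysed by LC-MS/MS. Parameters from noncompartmental analysis of mean data, n = 3.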

[3] = target: T1, Protein cereblon/Androgen receptor; assay: Protac activity at CRBN/AR in human LNCaP cells assessed as AR degradation at 1 uM pretreated with neddylation inhibitor MLN4924 by Western blotting analysis; assay type: cell-based; outline: as §1
Target sequence in this assay (P10275 whole entry, looked up): as the sequence (P10275 whole entry, looked up) above
Target sequence in this assay (Q96SW2 whole entry, looked up): as the sequence (Q96SW2 whole entry, looked up) above

[4] = Metabolic stability in mouse liver microsomes assessed as compound remaining at 1 uM after 30 mins in presence of NADPH-regenerating system; assay type: ADME, Microsome; details: read-out: Stabilty
Outline: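 Mouse liver microsomes at 0.5 mg protein/mL in 100 mM PBS, pH 7.4. Reaction started with NADPH-regenerating solution (1.3 mM NADP+, 3.3 mM glucose-6-phosphate, 0.4 U/mL G6PDH, 3.3 mM MgCl2). Incubated 30 min at 37 °C, stopped with ice-cold acetonitrile, centrifuged. Percent remaining reported as mean ± SD, n = 3.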

[5] = Cmax in ICR mouse at 5 mg/kg, ip by LC-MS/MS analysis; assay type: ADME, organism-based; design: route intraperitoneal, dose 5 mg/kg; details: in vivo; outline: as §2
[6] = target: T1, Protein cereblon/Androgen receptor; assay: Protac activity at CRBN/AR in human LNCaP cells assessed as AR degradation at 1 uM after 4 hrs by Western blotting analysis relative to control; assay type: cell-based; outline: as §1
Target sequence in this assay (P10275 whole entry, looked up): as the sequence (P10275 whole entry, looked up) above
Target sequence in this assay (Q96SW2 whole entry, looked up): as the sequence (Q96SW2 whole entry, looked up) above

[7] = Cmax in ICR mouse at 30 mg/kg, po by LC-MS/MS analysis; assay type: ADME, organism-based; design: route oral, dose 30 mg/kg; details: in vivo; outline: as §2
[8] = target: T1, Protein cereblon/Androgen receptor; assay: Protac activity at CRBN/AR in human LNCaP cells assessed as AR degradation at 1 uM by Western blotting analysis relative to control; assay type: cell-based; outline: as §1
Target sequence in this assay (P10275 whole entry, looked up): as the sequence (P10275 whole entry, looked up) above
Target sequence in this assay (Q96SW2 whole entry, looked up): as the sequence (Q96SW2 whole entry, looked up) above

[9] = target: T1, Protein cereblon/Androgen receptor; assay: Protac activity at CRBN/AR in human LNCaP cells assessed as AR degradation at 0.1 uM by western blotting analysis relative to control; assay type: cell-based; outline: as §1
Target sequence in this assay (P10275 whole entry, looked up): as the sequence (P10275 whole entry, looked up) above
Target sequence in this assay (Q96SW2 whole entry, looked up): as the sequence (Q96SW2 whole entry, looked up) above

[10] = target: T1, Protein cereblon/Androgen receptor; assay: Protac activity at CRBN/AR in human LNCaP cells assessed as AR degradation at 1 uM pretreated with protease inhibitor bortezomib by Western blotting analysis; assay type: cell-based; outline: as §1
Target sequence in this assay (P10275 whole entry, looked up): as the sequence (P10275 whole entry, looked up) above
Target sequence in this assay (Q96SW2 whole entry, looked up): as the sequence (Q96SW2 whole entry, looked up) above

[11] = AUCt in ICR mouse at 5 mg/kg, ip by LC-MS/MS analysis; assay type: ADME, organism-based; design: dose 5 mg/kg; details: in vivo; outline: as §2
[12] = target: T1, Protein cereblon/Androgen receptor; assay: Protac activity at CRBN/AR in human LNCaP cells assessed as maximum degradation of AR by Western blotting analysis relative to control; assay type: cell-based; details: time 24.0 hrs; outline: as §1
[13] = target: T1, Protein cereblon/Androgen receptor; assay: Protac activity at CRBN/AR in human 22RV1 cells assessed as maximum degradation of AR-V7 splice variant at 10 uM by Western blotting analysis relative to control; assay type: cell-based; outline: as §1
[14] = AUCt in ICR mouse at 5 mg/kg, iv by LC-MS/MS analysis; assay type: ADME, organism-based; design: dose 5 mg/kg; details: in vivo; outline: as §2
[15] = Half life in ICR mouse at 5 mg/kg, iv by LC-MS/MS analysis; assay type: ADME, organism-based; details: in vivo; outline: as §2
[16] = target: T1, Protein cereblon/Androgen receptor; assay: Protac activity at CRBN/AR in human LNCaP cells assessed as AR degradation after 24 hrs by Western blotting analysis; assay type: cell-based; outline: as §1
Target sequence in this assay (P10275 whole entry): as the sequence (P10275 whole entry, looked up) above
Target sequence in this assay (Q96SW2 whole entry): as the sequence (Q96SW2 whole entry, looked up) above

VCaP [17] = assay: Antiproliferative activity against human VCaP cells assessed as reduction in cell viability after 6 days by CellTiter-Glo assay; assay type: functional; details: 144 h, time 6 day
Outline: (§3)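 LNCaP seeded at 1.5 × 10³ and VCaP at 4 × 10³ cells per well in 96-well plates. Cells grown in IMDM with 10% FBS and antibiotic-antimycotic at 37 °C, 5% CO2, with DMSO as vehicle. IC50 from nonlinear regression of log(inhibitor) versus response.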

[18] = Toxicity in SCID mouse xenografted with human VCaP cells assessed as loss of body weight at 30 mg/kg, ip administered once daily for 10 days and measured every 1 to 3 days post treatment; assay type: organism-based; details: in vivo, 240 h, time 10 day
Outline: (§4)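 Male SCID mice (C.B-17/IcrCrj-scid) implanted subcutaneously in the right flank with 1.5×10⁷ VCaP cells mixed 1:1 with Matrigel. At about 130 mm³, mice dosed IP once daily for 10 days, vehicle 20% PEG400 + 3% Tween 80 in PBS. Tumours measured by caliper, volume = length × width² × 0.5. Body weight tracked alongside; Mann-Whitney U test, α = 0.01.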

[19] = AUCt in ICR mouse at 30 mg/kg, po by LC-MS/MS analysis; assay type: ADME, organism-based; design: dose 30 mg/kg; details: in vivo; for AUC(0-t): ICR; outline: as §2
[20] = Half life in ICR mouse at 5 mg/kg, ip by LC-MS/MS analysis; assay type: ADME, organism-based; details: in vivo; outline: as §2
[21] = target: T1, Protein cereblon/Androgen receptor; assay: Protac activity at CRBN/AR in human 22RV1 cells assessed as maximum degradation of AR at 1 uM by Western blotting analysis relative to control; assay type: cell-based; outline: as §1
[22] = Tmax in ICR mouse at 5 mg/kg, ip by LC-MS/MS analysis; assay type: ADME, organism-based; details: in vivo; outline: as §2
VCaP [23] = assay: Antitumor activity against human VCaP cells xenografted in SCID mouse assessed as reduction in tumor growth at 30 mg/kg, ip administered once daily for 10 days and measured every 1 to 3 days post treatment by caliper method; assay type: functional, organism-based; details: time 10.0 day; outline: as §4
[24] = target: T1, Protein cereblon/Androgen receptor; assay: Protac activity at CRBN/AR in human LNCaP cells assessed as AR degradation at 10 uM by Western blotting analysis relative to control; assay type: cell-based; outline: as §1
LNCaP = assay: Antiproliferative activity against human LNCaP cells assessed as reduction in cell viability after 6 days by CellTiter-Glo assay; assay type: functional; details: 144 h, time 6 day; outline: as §3
[25] = Half life in ICR mouse at 30 mg/kg, po by LC-MS/MS analysis; assay type: ADME, organism-based; details: in vivo; for t1/2: 30 mg/kg; outline: as §2

SMILES | Tmax ([2]; ICR, read-out: Tmax) [h] | remaining at 0.5 h, 1 µM [4] [%] | Cmax [5] [ng/mL] | Cmax ([7]; ICR, read-out: Cmax) [ng/mL] | Activity [8] [%] | Activity [9] [%] | AUCt [11] [ng·h/mL] | AUC(0-t) [14] [ng·h/mL] | half-life [15] [h] | AUC(0-t) [19] [ng·h/mL] | t1/2 [20] [h] | Tmax [22] [h] | Activity [24] [%] | Tmax ([2]; 30 mg/kg) [h] | t1/2 [25] [h] | Cmax [7] [ng/mL] | AUCt [19] [ng·h/mL] | CC50 (VCaP [17]) [nM] | CC50 (LNCaP) [nM] | also measured
CN1C(=O)CCC(n2nnc3ccc(N4CCC(C(=O)N5CCC6(CC5)CC(N5CCN(c7ccc(C(=O)N[C@H]8C(C)(C)[C@H](Oc9ccc(C#N)c(Cl)c9)C8(C)C)cc7)CC5)C6)CC4)cc3c2=O)C1=O (stereo partly drawn) | – | – | – | – | – | – | – | – | – | – | – | – | – | – | – | – | – | – | – | Activity [1]: inactive
CC1(C)[C@H](NC(=O)c2ccc(N3CCN(C4CC5(CCN(C(=O)C6CCN(c7ccc8nnn(C9CCC(=O)NC9=O)c(=O)c8c7)CC6)CC5)C4)CC3)cc2)C(C)(C)[C@H]1Oc1ccc(C#N)c(Cl)c1 (stereo partly drawn) | 4 | 96 | 2780 | 110 | 93 | 85 | 1720 | 20700 | 8.28 | 530 | 4.41 | 0.03 | 95 | – | – | – | – | 44 | 98 | Activity [3]: inactive; Activity [6]: 80%; Activity [10]: inactive; Activity [12]: 93%; Activity [13]: 34%; DC50 [16]: 12.5 nM; Activity [18]: Non-Toxic; Activity [21]: 85%; Activity (VCaP [23]): Active
CC1(C)[C@H](NC(=O)c2ccc(N3CCN(CC4CCN(C(=O)C5CN(c6ccc7nnn(C8CCC(=O)NC8=O)c(=O)c7c6)C5)CC4)CC3)cc2)C(C)(C)[C@H]1Oc1ccc(C#N)c(Cl)c1 (stereo partly drawn) | – | 92.8 | 5540 | – | 96 | 96 | 24200 | 24100 | 4.48 | – | 4.82 | 2 | 83 | 0.67 | 26.7 | 50 | 440 | 38 | 89 | –

Continued, in another order:

Tmax ([2]; ICR, read-out: Tmax) [h] | remaining at 0.5 h, 1 µM [4] [%] | Cmax [5] [ng/mL] | Cmax ([7]; ICR, read-out: Cmax) [ng/mL] | Activity [8] [%] | Activity [9] [%] | AUCt [11] [ng·h/mL] | AUC(0-t) [14] [ng·h/mL] | half-life [15] [h] | AUC(0-t) [19] [ng·h/mL] | t1/2 [20] [h] | Tmax [22] [h] | Activity [24] [%] | Tmax ([2]; 30 mg/kg) [h] | t1/2 [25] [h] | Cmax [7] [ng/mL] | AUCt [19] [ng·h/mL] | SMILES | CC50 (VCaP [17]) [nM] | CC50 (LNCaP) [nM] | also measured
– | 92.6 | 2010 | – | 86 | 82 | 7490 | 4490 | 4.35 | – | 4.24 | 1.67 | 90 | 0.7 | 19.7 | 20 | 150 | CC1(C)[C@H](NC(=O)c2ccc(N3CCN(CCOC4CCN(C(=O)C5CN(c6ccc7nnn(C8CCC(=O)NC8=O)c(=O)c7c6)C5)CC4)CC3)cc2)C(C)(C)[C@H]1Oc1ccc(C#N)c(Cl)c1 (stereo partly drawn) | 57 | 762 | –
2 | 86.8 | 1780 | 280 | 89 | 86 | 10700 | 14300 | 4.68 | 2840 | 4.51 | 2 | 87 | – | – | – | – | CC1(C)[C@H](NC(=O)c2ccc(N3CCN(CCOC4CCN(c5ccc6nnn(C7CCC(=O)NC7=O)c(=O)c6c5)CC4)CC3)cc2)C(C)(C)[C@H]1Oc1ccc(C#N)c(Cl)c1 (stereo partly drawn) | 22 | 523 | half-life ([25]; ICR): 5.58 h
